Experimental data from different studies.
Compare with care: the assays were run in different laboratories.
Target: Tyrosine-protein kinase receptor Tie-1 (TIE1, Homo sapiens, UniProt P35590)

SMILES | test | setting | remaining binding [%]
COc1ncc2cc3ccccc3nc2c1C#N | cell-free assay, competition with immobilised ligand | 5 µM | 100
c1cnn2ncc(-c3ccnc(N4CCC45COC5)n3)c2c1 | binding | 1 µM | 100
CS(=O)(=O)N1CCCC(NC(=O)[C@H](CCC2CCCCC2)NC(=O)c2ccc(CNC(=O)c3cnc4ccccn34)cc2)C1 (stereo partly shown) | cell-free assay, competition with immobilised ligand | 0.1 µM | 100
COc1cnc(Nc2cccc(S(N)(=O)=O)c2)nc1N1CCN(c2ccccc2)CC1 | binding, competition with immobilised ligand | 1 µM | 99
O=C(c1ccc(Nc2nccc(-c3cc4ccccc4s3)n2)cc1)N1CCC(N2CCCC2)CC1 | binding, competition with immobilised ligand | 1 µM | 23
COc1ccnn2ncc(-c3ccnc(N(C)C)n3)c12 | binding | 1 µM | 81
C[C@H](NC(=O)c1cnc2n1[C@](C)(Cc1ccc(C#N)cc1)C(=O)N2c1cc(Cl)c(F)c(Cl)c1)C(=O)NC1(c2ccccn2)CC1 | cell-free assay, competition with immobilised ligand | 1 µM | 100
N[C@H]1CCN(c2nccc(-c3cnn4ncccc34)n2)C1 | binding | 1 µM | 100
O=C(c1ccc(Nc2ncc(Cl)c(-c3ccc(Cl)s3)n2)cc1)N1CCC(N2CCCC2)CC1 | binding, competition with immobilised ligand | 1 µM | 18
Cc1noc([C@H]2C[C@@H](c3ccc(C(F)(F)F)cc3)CN(C(=O)N3CCS(=O)(=O)C3)C2)n1 | cell-free assay, competition with immobilised ligand | 1 µM | 89
COc1cnc(Nc2cccc(S(N)(=O)=O)c2)nc1N1CCN(c2ccccc2)C(=O)C1 | binding, competition with immobilised ligand | 1 µM | 100
Cc1cc(-n2nc(Cc3cc(F)cc(C(F)(F)F)c3)nc2C)ccc1C(N)=O | cell-free assay, competition with immobilised ligand | 1 µM | 100
C[C@@H]1CCN(c2nccc(-c3cnn4ncccc34)n2)C1 | binding | 1 µM | 100
CCN1CCN(Cc2ccc(C(=O)Nc3ccc(C)c(Oc4ccc5c(c4)CC(=O)N5)c3)cc2C(F)(F)F)CC1 | binding, competition with immobilised ligand | 1 µM | 79
O=C(NCCCN1CCOCC1)c1ccc(Nc2nccc(-c3cc4ccccc4s3)n2)cc1 | binding, competition with immobilised ligand | 1 µM | 48
CCS(=O)(=O)c1cc2cc(C[C@](O)(CC(C)(C)c3ccc(F)cc3C(N)=O)C(F)(F)F)[nH]c2cn1 | cell-free assay, competition with immobilised ligand | 1 µM | 100
CN(C)c1nccc(-c2cnc3ncccn23)n1 | binding | 1 µM | 83
CNCc1ccccc1-c1csc([C@H](C)Nc2nc(C)nc3cc(OC)c(OC)cc23)c1 | cell-free assay, competition with immobilised ligand | 1 µM | 100
CN(CCCC(F)(F)F)c1nccc(-c2cnn3ncccc23)n1 | binding | 1 µM | 100
O=C(NCC1CCOCC1)c1n[nH]cc1NC(=O)c1c(F)cccc1F | binding, competition with immobilised ligand | 1 µM | 85
CCc1ccccc1C(=O)Nc1n[nH]c2c(C)c(F)c(C3C(C#N)=C(C)N(C)C(C)=C3C#N)cc12 | cell-free assay, competition with immobilised ligand | 1 µM | 100
c1cncc(-c2cccc(Nc3nccc(NC4CCCCC4)n3)c2)c1 | binding, competition with immobilised ligand | 10 µM | 17
